≈ marks a conversion by molar mass, not a printed value.
Columns and labels:
Histone deacetylase 9 = Histone deacetylase 9 (Homo sapiens, UniProt Q9UKV0); assay: Inhibition of HDAC9 (unknown origin) using Boc Lys(TFA) as substrate by fluorogenic assay
In short: (§1)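 Biochemical HDAC isoform assay with the artificial fluorogenic substrate Boc-Lys-(TFA)-AMC, which is specific to class IIa enzymes and HDAC8. IC50 taken as the geometric mean of three experiments.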

Histone deacetylase 4 [1] = biological target: T1, Histone deacetylase 4 (Homo sapiens, UniProt P56524); assay: Inhibition of HDAC4 (unknown origin) using Boc Lys(TFA) as substrate by fluorogenic assay; in short: as §1
T1 sequence (P56524 whole entry): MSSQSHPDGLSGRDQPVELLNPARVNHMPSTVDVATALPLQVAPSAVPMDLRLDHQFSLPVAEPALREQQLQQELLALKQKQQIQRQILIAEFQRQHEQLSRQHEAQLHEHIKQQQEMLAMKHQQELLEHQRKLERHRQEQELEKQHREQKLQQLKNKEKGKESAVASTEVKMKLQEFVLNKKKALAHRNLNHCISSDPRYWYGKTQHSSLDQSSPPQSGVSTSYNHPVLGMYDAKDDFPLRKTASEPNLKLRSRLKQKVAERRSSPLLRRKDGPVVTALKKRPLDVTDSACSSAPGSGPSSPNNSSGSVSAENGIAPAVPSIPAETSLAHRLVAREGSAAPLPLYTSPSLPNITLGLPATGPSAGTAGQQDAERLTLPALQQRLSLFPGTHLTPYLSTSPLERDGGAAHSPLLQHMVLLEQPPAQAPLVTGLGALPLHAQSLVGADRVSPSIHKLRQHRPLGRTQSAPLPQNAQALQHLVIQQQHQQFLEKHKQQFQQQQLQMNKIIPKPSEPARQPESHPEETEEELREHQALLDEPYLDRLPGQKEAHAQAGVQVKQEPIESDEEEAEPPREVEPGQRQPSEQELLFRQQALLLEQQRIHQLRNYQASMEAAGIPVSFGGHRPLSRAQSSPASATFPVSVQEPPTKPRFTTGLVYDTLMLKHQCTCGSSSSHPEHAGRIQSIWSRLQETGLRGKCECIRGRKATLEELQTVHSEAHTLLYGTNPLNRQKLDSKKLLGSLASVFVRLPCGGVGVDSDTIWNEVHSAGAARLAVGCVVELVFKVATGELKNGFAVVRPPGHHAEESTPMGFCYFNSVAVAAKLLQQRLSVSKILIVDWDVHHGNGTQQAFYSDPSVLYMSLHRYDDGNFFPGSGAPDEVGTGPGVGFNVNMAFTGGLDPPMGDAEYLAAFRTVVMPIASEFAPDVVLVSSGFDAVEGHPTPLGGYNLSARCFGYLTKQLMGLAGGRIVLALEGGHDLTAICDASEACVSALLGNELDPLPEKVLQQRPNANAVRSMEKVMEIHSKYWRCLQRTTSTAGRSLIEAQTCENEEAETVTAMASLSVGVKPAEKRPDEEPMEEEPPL

Histone deacetylase 2 = Histone deacetylase 2 (Homo sapiens, UniProt Q92769); assay: Inhibition of HDAC2 (unknown origin) using Ac-Arg-Gly-Lys(Ac) as substrate by fluorogenic assay
Sequence of Histone deacetylase 2 (Q92769 whole entry): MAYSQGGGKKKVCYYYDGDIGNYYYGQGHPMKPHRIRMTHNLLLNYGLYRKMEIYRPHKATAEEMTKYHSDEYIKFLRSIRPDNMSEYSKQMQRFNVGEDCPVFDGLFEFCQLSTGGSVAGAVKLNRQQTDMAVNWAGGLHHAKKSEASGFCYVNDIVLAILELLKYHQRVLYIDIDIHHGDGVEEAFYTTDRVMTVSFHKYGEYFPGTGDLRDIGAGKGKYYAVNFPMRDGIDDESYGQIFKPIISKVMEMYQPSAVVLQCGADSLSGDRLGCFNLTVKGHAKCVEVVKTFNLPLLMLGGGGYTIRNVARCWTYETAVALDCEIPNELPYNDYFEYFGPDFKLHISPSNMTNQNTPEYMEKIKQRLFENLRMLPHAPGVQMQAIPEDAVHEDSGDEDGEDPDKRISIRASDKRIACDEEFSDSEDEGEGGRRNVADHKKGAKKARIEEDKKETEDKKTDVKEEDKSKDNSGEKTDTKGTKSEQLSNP

[2] = Kinetic solubility of the compound; type: physicochemical; conditions: read-out: Kinetic_solubility
Histone deacetylase 8 = biological target: T2, Histone deacetylase 8 (Homo sapiens, UniProt Q9BY41); assay: Inhibition of HDAC8 (unknown origin) using Boc-Lys(TFA) as substrate by fluorogenic assay; in short: as §1
T2 sequence (Q9BY41 whole entry): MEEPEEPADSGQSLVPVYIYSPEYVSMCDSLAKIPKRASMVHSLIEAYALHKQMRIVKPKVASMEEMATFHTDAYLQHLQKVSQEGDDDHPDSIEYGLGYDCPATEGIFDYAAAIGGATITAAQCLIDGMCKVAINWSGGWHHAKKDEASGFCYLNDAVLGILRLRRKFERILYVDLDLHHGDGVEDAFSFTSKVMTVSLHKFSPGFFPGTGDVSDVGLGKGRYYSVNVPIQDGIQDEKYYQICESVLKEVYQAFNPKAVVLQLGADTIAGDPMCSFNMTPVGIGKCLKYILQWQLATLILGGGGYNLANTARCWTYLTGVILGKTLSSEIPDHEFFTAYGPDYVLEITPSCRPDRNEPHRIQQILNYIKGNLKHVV

Histone deacetylase 4 [3] = biological target: T1, Histone deacetylase 4; assay: Inhibition of Class 2A HDAC4 in human Jurkat E6.1 cells using Boc-Lys-(TFA)-AMC as substrate by fluorogenic assay; type: cell-based
In short: (§2)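 Whole-cell assay in Jurkat E6.1 cells with artificial fluorogenic substrates: Boc-Lys-(TFA)-AMC for class IIa/HDAC8 activity, which in this line is mostly HDAC4, and Boc-Lys-(Ac)-AMC for class I/IIb activity. IC50 given as the geometric mean of three experiments.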

[4] = Intrinsic Clearance in mouse liver microsomes; type: ADME, Microsome; conditions: read-out: CLH
Histone deacetylase 1 = Histone deacetylase 1 (Homo sapiens, UniProt Q13547); assay: Inhibition of HDAC1 (unknown origin) using Ac-Arg-Gly-Lys(Ac) as substrate by fluorogenic assay
Sequence of Histone deacetylase 1 (Q13547 whole entry): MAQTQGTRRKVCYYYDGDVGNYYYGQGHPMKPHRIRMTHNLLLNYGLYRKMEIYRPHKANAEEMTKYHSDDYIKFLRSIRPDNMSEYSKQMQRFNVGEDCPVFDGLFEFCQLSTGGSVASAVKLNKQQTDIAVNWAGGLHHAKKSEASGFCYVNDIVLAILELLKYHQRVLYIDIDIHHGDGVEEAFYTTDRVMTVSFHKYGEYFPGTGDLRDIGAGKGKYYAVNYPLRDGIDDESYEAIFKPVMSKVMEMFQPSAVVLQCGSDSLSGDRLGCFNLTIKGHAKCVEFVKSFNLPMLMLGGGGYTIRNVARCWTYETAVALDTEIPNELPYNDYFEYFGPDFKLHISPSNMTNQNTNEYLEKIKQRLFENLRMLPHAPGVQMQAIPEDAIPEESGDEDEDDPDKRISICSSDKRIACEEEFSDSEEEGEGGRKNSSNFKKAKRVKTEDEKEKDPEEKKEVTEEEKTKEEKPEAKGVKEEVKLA

[5] = Apparent permeability of the compound in dog MDCK-MDR1 cells; type: ADME, cell-based, Canis lupus familiaris
[6] = Inhibition of Class 1/2b HDAC in human Jurkat E6.1 cells using Boc-Lys-(Ac)-AMC as substrate by fluorogenic assay; type: cell-based; in short: as §2
[7] = biological target: T3, Protein deacetylase HDAC6 (Homo sapiens, UniProt Q9UBN7); assay: Inhibition of HDAC6 (unknown origin) expressed in human HEK-Freestyle cells using Boc-Lys(Ac) as substrate by fluorogenic assay; type: cell-based
T3 sequence (Q9UBN7 whole entry): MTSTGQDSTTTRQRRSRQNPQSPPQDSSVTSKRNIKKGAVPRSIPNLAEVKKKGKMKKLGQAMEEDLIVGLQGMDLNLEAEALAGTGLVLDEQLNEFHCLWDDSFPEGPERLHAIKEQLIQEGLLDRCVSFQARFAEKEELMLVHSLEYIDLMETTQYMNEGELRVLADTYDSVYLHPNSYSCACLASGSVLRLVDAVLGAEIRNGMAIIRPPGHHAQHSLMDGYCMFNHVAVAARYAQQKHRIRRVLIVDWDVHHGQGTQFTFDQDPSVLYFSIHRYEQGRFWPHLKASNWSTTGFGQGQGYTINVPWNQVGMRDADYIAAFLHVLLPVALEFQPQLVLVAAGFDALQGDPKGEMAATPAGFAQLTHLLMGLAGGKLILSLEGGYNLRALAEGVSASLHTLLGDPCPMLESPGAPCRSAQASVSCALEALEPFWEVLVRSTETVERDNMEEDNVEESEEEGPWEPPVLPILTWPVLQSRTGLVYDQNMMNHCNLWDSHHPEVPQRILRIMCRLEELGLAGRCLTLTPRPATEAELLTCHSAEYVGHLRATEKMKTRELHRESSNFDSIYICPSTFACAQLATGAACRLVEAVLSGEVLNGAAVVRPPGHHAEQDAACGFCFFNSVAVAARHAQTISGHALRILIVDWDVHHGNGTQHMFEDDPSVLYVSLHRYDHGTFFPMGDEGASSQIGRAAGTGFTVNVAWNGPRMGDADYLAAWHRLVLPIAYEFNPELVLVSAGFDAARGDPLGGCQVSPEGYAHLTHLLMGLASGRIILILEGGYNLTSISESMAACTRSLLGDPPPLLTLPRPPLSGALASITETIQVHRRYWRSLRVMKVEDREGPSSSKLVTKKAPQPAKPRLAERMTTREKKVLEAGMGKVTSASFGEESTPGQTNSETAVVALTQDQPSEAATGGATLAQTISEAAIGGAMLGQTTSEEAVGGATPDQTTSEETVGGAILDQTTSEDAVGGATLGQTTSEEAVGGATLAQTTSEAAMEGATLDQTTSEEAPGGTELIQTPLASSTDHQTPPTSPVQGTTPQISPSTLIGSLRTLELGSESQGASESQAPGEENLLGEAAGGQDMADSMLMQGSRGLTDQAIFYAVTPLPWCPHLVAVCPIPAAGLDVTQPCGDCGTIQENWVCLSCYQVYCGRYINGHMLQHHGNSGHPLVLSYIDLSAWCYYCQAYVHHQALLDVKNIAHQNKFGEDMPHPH
In short: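 HDAC6 was supplied as lysate of HEK cells overexpressing the enzyme. Activity was read with the class I/IIb-specific fluorogenic substrate Boc-Lys-(Ac)-AMC. IC50 is the geometric mean of three experiments.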

Histone deacetylase 5 = Histone deacetylase 5 (Homo sapiens, UniProt Q9UQL6); assay: Inhibition of HDAC5 (unknown origin) using Boc Lys(TFA) as substrate by fluorogenic assay; in short: as §1
Sequence of Histone deacetylase 5 (Q9UQL6 whole entry): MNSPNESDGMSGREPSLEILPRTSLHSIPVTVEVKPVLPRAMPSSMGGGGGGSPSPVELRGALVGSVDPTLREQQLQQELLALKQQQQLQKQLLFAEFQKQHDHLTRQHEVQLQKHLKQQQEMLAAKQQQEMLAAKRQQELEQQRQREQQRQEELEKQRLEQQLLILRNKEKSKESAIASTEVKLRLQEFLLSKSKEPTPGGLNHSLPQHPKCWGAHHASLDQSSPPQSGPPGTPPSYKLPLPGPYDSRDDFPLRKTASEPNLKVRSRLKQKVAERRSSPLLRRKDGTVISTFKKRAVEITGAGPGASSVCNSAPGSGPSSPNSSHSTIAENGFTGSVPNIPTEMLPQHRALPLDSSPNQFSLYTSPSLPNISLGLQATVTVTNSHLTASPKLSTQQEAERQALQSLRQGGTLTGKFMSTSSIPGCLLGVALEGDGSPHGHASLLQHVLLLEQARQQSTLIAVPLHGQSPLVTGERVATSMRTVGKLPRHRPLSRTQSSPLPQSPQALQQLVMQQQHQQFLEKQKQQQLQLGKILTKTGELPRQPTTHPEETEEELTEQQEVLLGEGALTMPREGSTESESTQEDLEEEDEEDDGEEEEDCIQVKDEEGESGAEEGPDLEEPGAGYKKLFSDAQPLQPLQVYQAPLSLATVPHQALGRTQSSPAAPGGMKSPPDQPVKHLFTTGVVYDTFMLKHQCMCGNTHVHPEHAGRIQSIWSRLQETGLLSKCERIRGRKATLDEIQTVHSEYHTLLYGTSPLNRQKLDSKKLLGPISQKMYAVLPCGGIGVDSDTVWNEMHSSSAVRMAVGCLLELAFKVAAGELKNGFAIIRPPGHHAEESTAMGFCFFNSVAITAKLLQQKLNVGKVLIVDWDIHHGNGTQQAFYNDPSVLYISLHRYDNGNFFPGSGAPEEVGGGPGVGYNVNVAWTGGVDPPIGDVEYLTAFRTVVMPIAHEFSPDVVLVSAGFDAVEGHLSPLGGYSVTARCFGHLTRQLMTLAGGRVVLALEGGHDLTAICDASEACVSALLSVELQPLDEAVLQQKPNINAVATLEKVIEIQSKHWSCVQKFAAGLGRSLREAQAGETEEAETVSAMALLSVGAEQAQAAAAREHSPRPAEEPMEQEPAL

[8] = biological target: Histone deacetylase 3/Nuclear receptor corepressor 1 (HDAC3/NCoR1) (Homo sapiens); assay: Inhibition of HDAC3/NCOR1 (unknown origin) using Boc-Lys(Ac) as substrate by fluorogenic assay
[9] = Selectivity index, ratio of IC50 for Class 1/2b HDAC in human Jurkat E6.1 cells using Boc-Lys-(Ac)-AMC as substrate to IC50 for Class 2A HDAC4 in human Jurkat E6.1 cells using Boc-Lys-(TFA)-AMC as substrate by fluorogenic assay
In short: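 Human Jurkat E6.1 cells were assayed with two fluorogenic substrates. Boc-Lys-(TFA)-AMC reports class IIa activity, mostly HDAC4 in this line, and Boc-Lys-(Ac)-AMC reports class I/IIb activity. IC50s are geometric means of three experiments.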

[10] = Efflux ratio of permeability from basolateral to apical over apical to basolateral side in dog MDCK-MDR1 cells relative to wild type MDCK cells; type: ADME, cell-based, Canis lupus familiaris
[11] = Chemical stability of the compound in DMSO-d6 measured for 9 days at room temperature by 1H-NMR spectroscopy; type: physicochemical; conditions: 216 h; time 9 day

Sequence of Histone deacetylase 9 (Q9UKV0 whole entry, canonical isoform): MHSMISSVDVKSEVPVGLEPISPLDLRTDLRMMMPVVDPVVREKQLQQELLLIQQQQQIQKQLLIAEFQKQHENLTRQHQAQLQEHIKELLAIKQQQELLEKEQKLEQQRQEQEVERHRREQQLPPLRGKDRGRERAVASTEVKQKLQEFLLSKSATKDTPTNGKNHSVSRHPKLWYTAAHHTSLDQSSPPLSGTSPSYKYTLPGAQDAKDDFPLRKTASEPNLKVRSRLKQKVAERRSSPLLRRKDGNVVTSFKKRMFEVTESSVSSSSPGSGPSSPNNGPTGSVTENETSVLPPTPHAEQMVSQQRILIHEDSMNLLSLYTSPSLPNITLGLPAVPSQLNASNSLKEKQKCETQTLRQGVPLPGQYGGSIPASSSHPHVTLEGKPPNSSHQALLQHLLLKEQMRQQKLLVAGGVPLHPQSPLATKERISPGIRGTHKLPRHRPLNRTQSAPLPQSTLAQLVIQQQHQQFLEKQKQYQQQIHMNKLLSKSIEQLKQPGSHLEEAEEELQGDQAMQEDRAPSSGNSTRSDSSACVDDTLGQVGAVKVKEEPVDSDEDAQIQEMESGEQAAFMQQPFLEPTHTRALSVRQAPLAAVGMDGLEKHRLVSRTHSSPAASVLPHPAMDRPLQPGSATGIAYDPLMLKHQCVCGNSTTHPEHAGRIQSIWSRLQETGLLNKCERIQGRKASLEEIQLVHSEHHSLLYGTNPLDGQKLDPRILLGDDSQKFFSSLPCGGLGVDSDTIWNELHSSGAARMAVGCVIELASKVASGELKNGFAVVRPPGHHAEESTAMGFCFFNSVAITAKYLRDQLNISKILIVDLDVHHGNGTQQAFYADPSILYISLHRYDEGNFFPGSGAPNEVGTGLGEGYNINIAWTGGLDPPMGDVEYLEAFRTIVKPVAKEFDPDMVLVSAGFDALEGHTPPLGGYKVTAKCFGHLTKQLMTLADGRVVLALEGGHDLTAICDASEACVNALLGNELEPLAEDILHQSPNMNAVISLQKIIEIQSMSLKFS

SMILES	IC50 (Histone deacetylase 4 [1]) [µM]	solubility kinetic [2] [µM]	IC50 (Histone deacetylase 4 [3]) [µM]	CLint scaled [4] [mL/min/kg]	IC50 [6] [µM]	Ratio [10]	Ratio IC50 [9]	other results
O=C(NCCN1CCCC1)c1ccc(-c2noc(C(F)(F)F)n2)cc1	0.03	169 (≈ 59.9 µg/mL)	0.25	76	3.7			IC50 (Histone deacetylase 9): 0.07 µM; IC50 (Histone deacetylase 2): 26 µM; IC50 (Histone deacetylase 8): 2.8 µM; IC50 (Histone deacetylase 1): 13 µM; Papp [5]: 60.4 ×10⁻⁶ cm/s; IC50 [7]: 9.8 µM; IC50 (Histone deacetylase 5): 0.09 µM; IC50 [8]: 5.1 µM
CCCN(CCC)C[C@@H](C)NC(=O)c1ccc(-c2noc(C(F)F)n2)cc1	0.89		19					
CC(C)(CN1CCCC1)NC(=O)c1ccc(-c2noc(C(F)(F)F)n2)cc1	0.28		0.31		12		39	
O=C(NC1(CN2CCCC2)CC1)c1ccc(-c2noc(C(F)(F)F)n2)cc1	0.04		0.18		6.4		36	
C[C@H](CN1CCC[C@H]1C)NC(=O)c1ccc(-c2noc(C(F)(F)F)n2)cc1	0.07	178 (≈ 68.1 µg/mL)	0.6		14			
CCCN(CCC)C[C@@H](C)NC(=O)c1ccc(-c2noc(C)n2)cc1	> 50		> 50					
C[C@H](CN1CCC[C@@H](OC(F)F)C1)NC(=O)c1ccc(-c2noc(C(F)(F)F)n2)cc1	0.02		0.06	661	3.6	1.2	60	
CCCN(CCC)C[C@@H](C)NC(=O)c1ccc(-c2nc(C(F)(F)F)no2)cc1	28		> 50					
CCCN(CCC)C[C@@H](C)NC(=O)c1ccc(-c2noc(C(F)(F)F)n2)cc1		140 (≈ 55.8 µg/mL)		834	3			IC50 (Histone deacetylase 2): 9.3 µM; Stabilty [11]: Stable; IC50 (Histone deacetylase 8): 2.9 µM; IC50 (Histone deacetylase 1): 6 µM; Papp [5]: 54.1 ×10⁻⁶ cm/s; IC50 [7]: 6.4 µM
C[C@H](CN1CCCC(C)(C)C1)NC(=O)c1ccc(-c2noc(C(F)(F)F)n2)cc1	0.002	150 (≈ 61.6 µg/mL)	0.01	1290	0.52	1	52	
CCCN(CCC)C[C@@H](C)NC(=O)c1ccc(-c2ncon2)cc1	> 50		> 50					
C[C@H](CN1CCC[C@H](OC(F)F)C1)NC(=O)c1ccc(-c2noc(C(F)(F)F)n2)cc1	0.003	51 (≈ 22.9 µg/mL)	0.01	757	1.5	1.1	150	

Further lines, with some results ahead:

IC50 (Histone deacetylase 4 [1]) [µM]	solubility kinetic [2] [µM]	IC50 (Histone deacetylase 4 [3]) [µM]	CLint scaled [4] [mL/min/kg]	IC50 [6] [µM]	Ratio [10]	SMILES	Ratio IC50 [9]	other results
0.03		0.1	214	10.3	1.2	C[C@H](CN1CCC(F)CC1)NC(=O)c1ccc(-c2noc(C(F)(F)F)n2)cc1	103	
	157 (≈ 60 µg/mL)	0.07	66	9	1.6	C[C@H](CN1CCCCC1)NC(=O)c1ccc(-c2noc(C(F)(F)F)n2)cc1	129	
0.05		0.73		43		C[C@@H](CN1CCCC1)NC(=O)c1ccc(-c2noc(C(F)(F)F)n2)cc1	59	
0.01		0.03	128	1.7	1.2	C[C@H](CN1CCCCCC1)NC(=O)c1ccc(-c2noc(C(F)(F)F)n2)cc1	57	
0.01	178 (≈ 65.6 µg/mL)	0.07	65	10	2.2	C[C@H](CN1CCCC1)NC(=O)c1ccc(-c2noc(C(F)(F)F)n2)cc1	143	
0.23	52 (≈ 21 µg/mL)	1.3		> 50		C[C@H](CN1CCC(F)(F)C1)NC(=O)c1ccc(-c2noc(C(F)(F)F)n2)cc1	>38	
0.13	25 (≈ 10.5 µg/mL)	0.38		> 50		C[C@H](CN1CCC(F)(F)CC1)NC(=O)c1ccc(-c2noc(C(F)(F)F)n2)cc1	>132	
